Inconclusive results are not listed.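 Rule for the calls, unless noted: active = viability increase at or above a cutoff of the median across tested compounds plus 3 SD (cut at about 8.5% in these data, passing the limit was not always enough); inconclusive = some gains above the cutoff, reason not given; inactive = the rest.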
Assays:
[1] = S. cerevisiae growth inhibition in permissive medium (OD615), pilot counter-assay for S. cerevisiae lifespan shortening project, permissive growth control (AID 705;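 active = growth inhibition above 25% in both replicates, a cutoff set 3 SD above the mean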); settings: OD615, 24 h, at 10 µM, active compounds read high
Method in brief: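 Material: engineered DeaD yeast; compound dosing: one dose 10 µM, DMSO 0.25% final; measure: yeast growth inhibition indicated by reduced 24 h OD615; detection: OD615 turbidity read; incubation: cells pre-grown 4 h, then 24 h compound exposure, 30 °C humidified; medium: permissive synthetic complete medium with raffinose and galactose carbon sources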

[2] = S. cerevisiae growth inhibition in restrictive medium, OD615, pilot screen, restrictive growth control, yeast lifespan reduction project (AID 706;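 active = growth inhibition above a set limit, 3 SD over mean compound inhibition, in both replicates, cut at about 43% in these data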;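 note: modified DeaD lifespan yeast strain shifted to restrictive glucose medium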); settings: OD615, 48 h, at 10 µM, active compounds read high
Method in brief: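 material = engineered S. cerevisiae DeaD strain | medium = glucose-based CSMM-D restrictive medium | times = 4 h pre-incubation, 48 h exposure at 30 °C | technique = OD615 absorbance reading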

[3] = doxorubicin toxicity protection in MRP-1 cells – H69AR cells, CellTiter-Glo, duplicate, MRP-1 activator project, pilot screen (AID 807); settings: H69AR viability with doxorubicin, CellTiter-Glo luminescence; at 10 µM; active compounds read high;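 note: compound pretreatment 18-22 h then 72 h combined with doxorubicin; 0% = doxorubicin alone and 100% = vehicle without doxorubicin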
[4] = viability of HCT116 without oncogenic beta-catenin – human colon tumor cells, pilot screen (AID 823;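 active = cell viability at or below a set limit in both duplicate runs, the limit being the all-compound median minus 4 SD, cut at about 23% in these data, passing the limit was not always enough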;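 note: 0% = wells killed by 20 µM Hyamine and 100% = untreated DMSO cell wells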); settings: HCT116 beta-catenin knockout viability, CellTiter-Glo, 60 h; at 10 µM; active compounds read low
[5] = viability of PTEN-null HCT116 cells – cell-based, HCT116 clonal line, CellTiter-Glo, pilot screen (AID 824;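 active = viability at or below 27.92% in each of two runs, the all-compound median minus 4 SD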;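 note: 0% = 20 µM Hyamine control and 100% = vehicle cell control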); settings: HCT116 PTEN-deleted viability, 60 h, at 10 µM, active compounds read low
[6] = RAM pathway blockade in budding yeast – dse1pr::URA3 reporter, 5-FOA selection, pilot screen (AID 869;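 active = inhibition over a set limit, the all-compound mean plus 3 SD, in both replicate runs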;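 note: 0% = DMSO wells with no growth and 100% = 10 µM 1-NA-PP1 with full growth; RAM network block rescues cells from 5-FOA so hits raise OD615 growth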); settings: S. cerevisiae dse1pr::URA3 5-FOA growth, OD615, 2 d; at 10 µM; active compounds read high; strain carries analog-sensitive mutant Cbk1 kinase
[7] = RAM signaling pathway blockade in yeast – S. cerevisiae, Pdr1DBD-CYC8 efflux-inhibited sensitized strain, primary screen (AID 1298;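 active = RAM network inhibition above 8.4% in each of two replicates, 3 SD over the compound average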;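 note: 0% = DMSO untreated cells without growth and 100% = 10 µM 1-NA-PP1 full growth; higher means more yeast growth rescued from 5-FOA killing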); settings: S. cerevisiae cbk1-as DSE1-URA3 strain, 5-FOA growth OD615, 2 d; at 50 µM; active compounds read high

COc1cc(CO)cc(Br)c1OCC(=O)O
inactive: growth inhibition [1] -2.25% | growth inhibition [2] -3.28% | viability increase [3] -1.45% | viability [4] 102% | viability [5] 92.5% | inhibition [6] 0.03% | RAM network inhibition [7] -1.46%

O=C(C1CC(c2ccc(F)cc2)=NO1)N1CCN(c2ccccc2)CC1 (stereo unspecified)
inactive: growth inhibition [1] 1.07% | growth inhibition [2] -3.47% | viability increase [3] -0.13% | viability [4] 99.1% | viability [5] 95.6% | inhibition [6] 1.23% | RAM network inhibition [7] 3.67%

C=CCn1c(N(C)C)nc2c1c(=O)[nH]c(=O)n2C
inactive: growth inhibition [1] -8.42% | growth inhibition [2] -12.5% | viability increase [3] 1.25% | viability [4] 109% | viability [5] 100% | inhibition [6] 2.38% | RAM network inhibition [7] 4.26%

COc1cccc(C2NC(=O)NC(C)=C2C(=O)Nc2ccc(C)cc2)c1OC (stereo unspecified)
inactive: growth inhibition [1] -1.23% | growth inhibition [2] -4.83% | viability increase [3] 0.13% | viability [4] 98.5% | viability [5] 99.7% | inhibition [6] 0.455% | RAM network inhibition [7] 6.12%

O=C(CC(c1ccccc1)c1ccccc1)NCCO
inactive: growth inhibition [1] -6.53% | growth inhibition [2] -4.9% | viability increase [3] 0.49% | viability [4] 100% | viability [5] 96.1% | inhibition [6] 2.24% | RAM network inhibition [7] 5.36%

Cc1ccc(Cn2c(CN3CC(C)OC(C)C3)nc3c2c(=O)n(C)c(=O)n3C)cc1 (stereo unspecified)
inactive: growth inhibition [1] -5.45% | growth inhibition [2] -10.8% | viability increase [3] -1.28% | viability [4] 96.1% | viability [5] 95.1% | inhibition [6] 2.09% | RAM network inhibition [7] 1.95%

O=C(NCC1CCCO1)NC1(C(F)(F)F)Oc2ccccc2O1 (stereo unspecified)
inactive: growth inhibition [1] -24.1% | growth inhibition [2] -16% | viability increase [3] -7.32% | viability [4] 60.8% | viability [5] 67.1% | inhibition [6] 1.9% | RAM network inhibition [7] 2.09%

COc1ccc(CNC(=O)c2cnn3c(C(F)F)cc(C)nc23)cc1OC
inactive: growth inhibition [1] -6.09% | growth inhibition [2] 9.23% | viability increase [3] 0.02% | viability [4] 92.3% | viability [5] 86.2% | inhibition [6] 1.99% | RAM network inhibition [7] 2.31%

O=C1CCc2cc(S(=O)(=O)NC(C(=O)NCc3cccnc3)c3ccccc3)ccc2N1 (stereo unspecified)
inactive: growth inhibition [1] -5.88% | growth inhibition [2] 4.59% | viability increase [3] -2.98% | viability [4] 100% | viability [5] 98.3% | inhibition [6] -0.185% | RAM network inhibition [7] 3.79%

O=C1Nc2ccc(S(=O)(=O)N3CCCC3C(=O)O)c3cccc1c23 (stereo unspecified)
inactive: growth inhibition [1] 1.8% | growth inhibition [2] -5.75% | viability increase [3] -2.22% | viability [4] 92.8% | viability [5] 96.8% | inhibition [6] 0.57% | RAM network inhibition [7] 0.21%

O=C(c1ccc(Cn2c(=O)[nH]c3ccccc3c2=O)cc1)N1CCN(c2ccccn2)CC1
inactive: growth inhibition [1] -11.8% | growth inhibition [2] -8.79% | viability increase [3] -2.12% | viability [4] 93.1% | viability [5] 78.6% | inhibition [6] 0.23% | RAM network inhibition [7] 8.38%

O=C(NC1CCCc2ccccc21)C1CCN(c2c(N3CCCC3)c(=O)c2=O)CC1 (stereo unspecified)
inactive: growth inhibition [1] -5.2% | growth inhibition [2] -2.66% | viability increase [3] -3.06% | viability [4] 92.4% | viability [5] 90% | inhibition [6] 1.51% | RAM network inhibition [7] -0.37%

CCOC1=NC(C(=O)O)c2ccccc2/C(=C(/C)Cl)N1 (stereo unspecified)
inactive: growth inhibition [1] -4.61% | growth inhibition [2] -27.8% | viability increase [3] 0.7% | viability [4] 101% | viability [5] 96.8% | inhibition [6] 0.25% | RAM network inhibition [7] 2.78%

COc1ccc(Cl)cc1NC(=O)C1CCCO1 (stereo unspecified)
inactive: growth inhibition [1] 0.985% | growth inhibition [2] -9.53% | viability increase [3] -2.12% | viability [4] 98.9% | viability [5] 94.7% | inhibition [6] 1.42% | RAM network inhibition [7] 2.75%

CCCc1cc(C(=O)Nc2sc(C)c(CC)c2C#N)no1
inactive: growth inhibition [1] -6.42% | growth inhibition [2] -11.2% | viability increase [3] 2.26% | viability [4] 102% | viability [5] 101% | inhibition [6] 1.42% | RAM network inhibition [7] 0.53%

Cc1ccc(NC(=O)c2ccco2)cc1C
inactive: growth inhibition [1] 4.04% | growth inhibition [2] 0.435% | viability increase [3] -3.07% | viability [4] 95.5% | viability [5] 90.5% | inhibition [6] 0.665% | RAM network inhibition [7] 0.93%

CC1CN(c2cc(=O)n(Cc3ccc(F)cc3)c(=O)[nH]2)CC(C)O1 (stereo unspecified)
inactive: growth inhibition [1] 5.64% | growth inhibition [2] -6.42% | viability increase [3] 0.06% | viability [4] 99.4% | viability [5] 105% | inhibition [6] 1.31% | RAM network inhibition [7] -0.24%

COc1ccc(-c2cc(C(=O)O)c3ccccc3n2)c(OC)c1
inactive: growth inhibition [1] -10.4% | growth inhibition [2] 0.26% | viability increase [3] -2.6% | viability [4] 82.2% | viability [5] 89.3% | inhibition [6] 1.47% | RAM network inhibition [7] 5.56%

COc1ccccc1N1CCN(CC(=O)c2ccc3ccn(C(C)=O)c3c2)CC1
inactive: growth inhibition [1] -3.38% | growth inhibition [2] -12.2% | viability increase [3] -5.06% | viability [4] 88.2% | viability [5] 79.8% | inhibition [6] 1.14% | RAM network inhibition [7] 3.27%

Cn1c(C(=O)NC2CCCCC2)cc2c(=O)n(C)c3ccccc3c21
inactive: growth inhibition [1] -10.6% | growth inhibition [2] -6.48% | viability increase [3] -1.7% | viability [4] 88% | viability [5] 73.8% | inhibition [6] 1.46% | RAM network inhibition [7] 4.6%

CC1Cc2nc(SCC(=O)NCc3ccco3)n(-c3ccccc3)c(=O)c2S1 (stereo unspecified)
inactive: growth inhibition [1] -6.6% | growth inhibition [2] -7.02% | viability increase [3] -4.56% | viability [4] 103% | viability [5] 99% | inhibition [6] 0.405% | RAM network inhibition [7] 6.31%

Cc1ccc(S(=O)(=O)NC2OC(=O)C(Cl)=C2Cl)cc1 (stereo unspecified)
inactive: growth inhibition [1] -17.3% | growth inhibition [2] 10.1% | viability increase [3] -3.7% | viability [4] 86.4% | viability [5] 104% | inhibition [6] 0.495% | RAM network inhibition [7] 2.08%

O=C(Cc1cc(=O)[nH]c(=O)[nH]1)N1CCC(Cc2ccccc2)CC1
inactive: growth inhibition [1] 0.795% | growth inhibition [2] -5.47% | viability increase [3] -0.99% | viability [4] 96% | viability [5] 94.2% | inhibition [6] 1.33% | RAM network inhibition [7] 3.92%

— PubChem BioAssay
